Assay results: paper PMC7540576 (Chembiochem, 2020)
Non-standard residues stand in square brackets, D forms with d. Residues, ends and D or L forms follow the SMILES beside them. *: point of attachment. Orn(α-tetramethylguanidino) = CN(C)C(=N[C@@H](CCCN)C(=O)*)N(C)C

Legend:
[1] = tested on: ribosome of S. aureus DSM 6247; assay: Fluorescence polarization assay, 70S ribosome of S. aureus; format: binding, Staphylococcus aureus DSM 6247; details: S. aureus ribosome versus E. coli ribosome
In short: (§1)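 70S ribosomes came from log-phase cultures (OD600 ~1): bead-mill lysis in HEPES buffer pH 7.6, DNase I/meropenem, clarification, then 165000 g for 17 h. Concentration by A260 (1 AU = 28 pmol/mL). In casein-blocked wells, ribosomes were twofold diluted in 23 steps (12 µmol/L–2.9 pmol/L) with Cf-labeled peptide added at 40 nmol/L, then incubated 90 min at 28 °C in the dark. Polarization read at ex485/em535. K_d came from a variable-slope dose-response fit of ≥2 triplicate experiments on different days.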

P. aeruginosa ATCC 27853 = assay: Antimicrobial activity; format: cell-based, Pseudomonas aeruginosa DSM 1117 / ATCC 27853; details: broth micro dilution, 25 % MHB2, 7.5×10^6 cfu/mL, 37 °C, 20±2 h, triplicates
In short: (§2)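 Broth microdilution in 25% MHB2. Aqueous peptide stock (3 g/L) serially twofold diluted from 128 µg/mL in eight steps. Overnight 25% MHB2 cultures were diluted 30-fold, grown 4 h (37 °C, 200 rpm), and adjusted by McFarland to give a final 7.5×10^6 cfu/mL. Plates were incubated 20±2 h at 37 °C and OD595 read. MIC was the lowest concentration preventing visible growth. Triplicates.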

K. pneumoniae ATCC 10031 [2] = assay: Antimicrobial activity; format: cell-based, Klebsiella pneumoniae DSM 681 / ATCC 10031; details: broth micro dilution, 25 % MHB2, 7.5×10^6 cfu/mL, 37 °C, 20±2 h, triplicates
In short: as §2

A. baumannii ATCC 15308 = assay: Antimicrobial activity; format: cell-based, Acinetobacter baumannii DSM 30008 / ATCC 15308; details: for MIC: broth micro dilution, 25 % MHB2, 7.5×10^6 cfu/mL, 37 °C, 20±2 h, triplicates
In short: as §2

E. coli BW25113 [3] = assay: Antimicrobial activity; format: cell-based, Escherichia coli BW25113; details: broth micro dilution, 25 % MHB2, 7.5×10^6 cfu/mL, 37 °C, 20±2 h, triplicates
In short: as §2

[4] = tested on: A. baumannii ATCC 15308 ribosomes; assay: Fluorescence polarization assay, 70S ribosome of A. baumannii; format: binding, Acinetobacter baumannii DSM 30008 / ATCC 15308; details: RF1 added at equimolar quantities to the A. baumannii ribosome preparation
In short: as §1

S. aureus DSM 6247 [5] = assay: Antimicrobial activity; format: cell-based, Staphylococcus aureus DSM 6247; details: broth micro dilution, 25 % MHB2, 7.5×10^6 cfu/mL, 37 °C, 20±2 h, triplicates
In short: as §2

E. coli BL21AI = E. coli BL21AI incubated with 4 mg/L peptide; cited from earlier work
E. coli BW25113 [6] = assay: Bacterial uptake, peptide quantified by LC-MS; format: cell-based, Escherichia coli BW25113; details: high cell counts, 30 min
In short: (§3)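 Cultures in 25% MHB2 were grown 4.0±0.25 h after 30-fold dilution, sized by OD600 (1.0 = 1.2×10^9 cfu/mL), pelleted and resuspended to 1.5×10^10 or 1.5×10^9 cfu/mL. Each was mixed 1:1 with medium containing 16 µg/mL peptide and shaken 30 min at 37 °C, with viable counts plated. Peptide in the supernatant (pellets also quantified) was measured by SPE then RP-HPLC-ESI-MS/MS MRM against a cell-free 8 µg/mL control and an on-plate calibration. Uptake was taken as the difference. Triplicate, repeated another day.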

K. pneumoniae ATCC 10031 [7] = assay: Bacterial uptake, peptide quantified by LC-MS; format: cell-based, Klebsiella pneumoniae DSM 681 / ATCC 10031; details: high cell counts, 30 min
In short: as §3

S. aureus DSM 6247 [8] = assay: Bacterial uptake, peptide quantified by LC-MS; format: cell-based, Staphylococcus aureus DSM 6247; details: ∼7.5×10^9 cells/mL, 30 min, relative to cell-free medium, LC-MS MRM (Figure S3)
In short: as §3

[9] = tested on: Gram‐negatives (E. coli, K. pneumoniae, A. baumannii, P. aeruginosa); assay: Bacterial uptake, values stated for the Gram-negatives together; format: cell-based; details: 30 min
In short: as §3

[10] = calculated from reduced quantity in supernatant

SMILES | K d, fold higher than for E. coli [1] [fold] | MIC (P. aeruginosa ATCC 27853) | MIC (K. pneumoniae ATCC 10031 [2]) | MIC, fold difference E. coli versus A. baumannii (A. baumannii ATCC 15308; MIC 4 μg/mL for E. coli and 128 μg/mL for A. baumannii) [fold] | MIC (A. baumannii ATCC 15308) | MIC (E. coli BW25113 [3]) | Effect of recombinant E. coli RF1 on K d [4] | MIC (S. aureus DSM 6247 [5]) | Peptide per cell (E. coli BL21AI) [fg/cell] | Peptide per single cell, on average (E. coli BW25113 [6]) [fg] | Uptake (peptide amount) (E. coli BW25113 [6]) [ng] | Uptake rate (E. coli BW25113 [6]; [10]) [%] | Peptide per single cell, on average (K. pneumoniae ATCC 10031 [7]) [fg] | Uptake (peptide amount) (K. pneumoniae ATCC 10031 [7]) [ng] | Uptake rate (K. pneumoniae ATCC 10031 [7]; [10]) [%] | Total quantities determined in supernatants and pellets (S. aureus DSM 6247 [8]) | Relative peptide quantity in culture supernatants ([9]; high cell counts ∼7.5×10^9 cells/mL, typical value, except for E. coli) | Uptake rates ([9]; low cell counts, Gram-negatives)
CC[C@H](C)[C@H](NC(=O)[C@H](Cc1ccc(O)cc1)NC(=O)[C@@H](NC(=O)[C@@H]1CCCN1C(=O)[C@H](CCCNC(=N)N)NC(=O)[C@H](CC(N)=O)NC(=O)[C@H](CC(N)=O)NC(=O)[C@H](CCCN)N=C(N(C)C)N(C)C)C(C)C)C(=O)N1CCC[C@H]1C(=O)N[C@@H](CCCNC(=N)N)C(=O)N1CCC[C@H]1C(=O)N[C@@H](CCCNC(=N)N)C(=O)N1CCC[C@H]1C(=O)N1CCC[C@H]1C(=O)N[C@@H](Cc1c[nH]cn1)C(=O)N1CCC[C@H]1C(=O)N[C@@H](CCCNC(=N)N)C(=O)N[C@@H](CC(C)C)C(=O)O [Api137] ({Orn(α-tetramethylguanidino)}-NNRPVYIPRPRPPHPRL-OH) | 34 | >128 (>56) mg/L | 2 (0.9) mg/L | 32 | 128 (56) mg/L | 4 (1.8) mg/L | did not affect | >128 (>56) mg/L |  |  |  |  |  |  |  |  |  | 
CC[C@H](C)[C@H](NC(=O)[C@@H](CCCNC(=N)N)NC(=O)[C@H](CCCNC(=N)N)NC(=O)[C@@H]1CCCN1C(=O)[C@@H]1CCCN1C(=O)[C@H](CCCNC(=N)N)NC(=O)[C@@H]1CCCN1C(=O)[C@H](CCCNC(=N)N)NC(=O)[C@@H]1CCCN1C(=O)[C@H](CC(C)C)NC(=O)[C@H](Cc1ccc(O)cc1)NC(=O)[C@@H]1CCCN1C(=O)[C@@H]1CCCN1C(=O)[C@H](CCCCN)NC(=O)[C@H](CC(=O)O)NC(=O)[C@@H](N)C(C)C)C(=O)N[C@@H](Cc1ccc(O)cc1)C(=O)N[C@@H](CC(N)=O)C(=O)N[C@H](CCCNC(=N)N)C(N)=O [Onc112] (H-VDKPPYLPRPRPPR[dR]IYN[dR]-NH2) |  | 64 (26.8) mg/L | 2 (0.8) mg/L |  | 32 (13.4) mg/L | 8 (3.4) mg/L |  | 64 (26.8) mg/L | 0.2 | 0.5 | 352 | ~44 | 0.3 | 208 | ~25 | around 110% | around 75% | below 20%
